Source: ChEMBL document CHEMBL1212834, “Pyrido[2,3-b]pyrazines, discovery of TRPV1 antagonists with reduced potential for the formation of reactive metabolites” (Bioorg Med Chem Lett, 2010)

Key:
[1] = test system: Rattus norvegicus; assay: Antiinflammatory activity in rat assessed as inhibition of complete Freund's adjuvant-induced hind paw edema at 3 mg/kg, po administered 1 day after complete Freund's adjuvant challenge QD for 3 consecutive days measured at 24 hrs post dose on day 3; format: functional
In short: (§1)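 CFA 200 µL injected intraplantar into the left hind paw. From the next day, 1, 3 or 10 mg/kg po once daily for 3 days as a suspension in 0.5% methocel.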

[2] = test system: Rattus norvegicus; assay: Antiinflammatory activity in Sprague-Dawley rat assessed as inhibition of carrageenan-induced thermal hyperalgesia at 1 mg/kg, po administered 3.5 hrs after carrageenan challenge measured after 5 hrs; format: functional
In short: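 Rat carrageenan-induced thermal hyperalgesia. Dosed orally as a suspension in 0.5% methocel; % inhibition reported at each dose.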

[3] = Volume of distribution in rat at 1 mg/kg, iv; format: ADME, organism-based; set-up: dose 1 mg/kg, route intravenous; conditions: in vivo
In short: (§2)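 Intravenous dose of 1 mg/kg given as a solution in 3:1 PEG300:water to rat, dog or rhesus monkey. Plasma PK parameters (T1/2, clearance, Vd) derived.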

[4] = AUC (0 to 24 hrs) in dog at 1 mg/kg, po; format: ADME, organism-based, Canis lupus familiaris; set-up: time < 24 hr, dose 1 mg/kg, route oral; conditions: plasma
In short: (§3)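 Oral PK at the dose in the line, given as a suspension in 0.5% methocel. […] Reported as mean ± error.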

[5] = AUC (0 to 24 hrs) in rat at 10 mg/kg, po; format: ADME, organism-based; set-up: time < 24 hr, dose 10 mg/kg, route oral; conditions: plasma; in short: as §3
[6] = Cmax in rat at 100 mg/kg, po; format: ADME, organism-based; set-up: dose 100 mg/kg, route oral; conditions: in vivo; in short: as §3
[7] = test system: Rattus norvegicus; assay: Antiinflammatory activity in rat assessed as inhibition of complete Freund's adjuvant-induced hind paw edema at 1 mg/kg, po administered 1 day after complete Freund's adjuvant challenge QD for 3 consecutive days measured at 24 hrs post dose on day 3; format: functional; in short: as §1
[8] = species on record: Canis familiaris; assay: Cardiotoxicity in dog assessed as effect on heart rate at plasma concentration of up to 24 uM; format: toxicity, organism-based, Canis lupus familiaris
[9] = Plasma concentration in rat complete Freund's adjuvant-induced inflammation model at 3 mg/kg, po at 2 hrs on third day; format: ADME, organism-based; set-up: dose 3 mg/kg, route oral
In short: (§4)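 CFA (200 µL) injected intraplantar into left hind paw; next day rats dosed orally once daily for three consecutive days (1, 3 or 10 mg/kg, suspension in 0.5% methocel). Separate cohort: plasma sampled each day 2 h after dosing.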

[10] = Half life in dog at 1 mg/kg, iv; format: ADME, organism-based, Canis lupus familiaris; set-up: dose 1 mg/kg, route intravenous; conditions: in vivo
In short: (§5)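 IV PK at 1 mg/kg, given as a solution in 3:1 PEG300:water. Plasma half-life, clearance and volume of distribution derived.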

[11] = Cmax in rhesus monkey at 1 mg/kg, po; format: ADME, organism-based, Macaca mulatta; set-up: dose 1 mg/kg, route oral; conditions: in vivo; in short: as §3
[12] = Cmax in dog at 10 mg/kg, po; format: ADME, organism-based, Canis lupus familiaris; set-up: dose 10 mg/kg, route oral; conditions: in vivo; in short: as §3
[13] = test system: Rattus norvegicus; assay: Antiinflammatory activity in po dosed rat assessed as inhibition of complete Freund's adjuvant-induced hind paw edema administered 1 day after complete Freund's adjuvant challenge QD for 3 consecutive days measured at 2 hrs post dose on day 1; format: functional, organism-based; in short: as §1
[14] = target: Voltage-gated inwardly rectifying potassium channel KCNH2 (Homo sapiens, UniProt Q12809); assay: Inhibition of human hERG
[15] = Plasma concentration in rat complete Freund's adjuvant-induced inflammation model at 10 mg/kg, po at 2 hrs on second day; format: ADME, organism-based; set-up: dose 10 mg/kg, route oral; in short: as §4
[16] = AUC (0 to 24 hrs) in rat at 100 mg/kg, po; format: ADME, organism-based; set-up: time < 24 hr, dose 100 mg/kg, route oral; conditions: plasma; in short: as §3
[17] = Plasma concentration in rat complete Freund's adjuvant-induced inflammation model at 3 mg/kg, po QD for 3 consecutive days measured at 2 hrs post dose on day 2; format: ADME, organism-based; set-up: dose 3 mg/kg, route oral; in short: as §4
[18] = Volume of distribution in rhesus monkey at 1 mg/kg, iv; format: ADME, organism-based, Macaca mulatta; set-up: dose 1 mg/kg, route intravenous; conditions: in vivo; in short: as §2
[19] = target: T1, Amine oxidase [flavin-containing] A (Homo sapiens, UniProt P21397); assay: Inhibition of MAOA
T1 sequence (P21397 whole entry): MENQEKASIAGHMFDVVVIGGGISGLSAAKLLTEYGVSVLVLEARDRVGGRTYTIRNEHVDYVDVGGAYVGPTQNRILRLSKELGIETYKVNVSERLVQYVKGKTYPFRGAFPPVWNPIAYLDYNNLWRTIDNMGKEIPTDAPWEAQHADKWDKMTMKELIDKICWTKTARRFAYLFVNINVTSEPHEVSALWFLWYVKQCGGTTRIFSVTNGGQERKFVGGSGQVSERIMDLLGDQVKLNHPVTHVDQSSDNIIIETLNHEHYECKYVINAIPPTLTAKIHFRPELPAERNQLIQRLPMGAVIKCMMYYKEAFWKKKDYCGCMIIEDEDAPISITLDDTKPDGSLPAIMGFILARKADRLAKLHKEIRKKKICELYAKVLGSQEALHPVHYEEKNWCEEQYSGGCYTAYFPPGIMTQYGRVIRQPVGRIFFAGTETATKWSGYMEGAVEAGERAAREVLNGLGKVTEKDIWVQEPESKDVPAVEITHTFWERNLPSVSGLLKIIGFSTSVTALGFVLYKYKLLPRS
In short: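 Off-target panel of more than 160 receptors, ion channels, transporters and kinases, which included MAO.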

[20] = test system: MDCK; assay: Efflux ratio of permeability from basolateral to apical side over apical to basolateral side of MDCK cells; conditions: dog
[21] = target: Transient receptor potential cation channel subfamily V member 1 (Homo sapiens, UniProt Q8NER1); assay: Antagonist activity at human TRPV1 assessed as inhibition of capsaicin-induced receptor activation by FLIPR assay; format: functional
In short: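 Human TRPV1 activated by capsaicin; inhibition read by FLIPR. IC50 is the mean of ≥3 experiments.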

[22] = species on record: Canis familiaris; assay: Cardiotoxicity in dog assessed as effect on mean arterial pressure at plasma concentration of up to 24 uM; format: toxicity, organism-based, Canis lupus familiaris
[23] = Half life in rat at 1 mg/kg, iv; format: ADME, organism-based; set-up: dose 1 mg/kg, route intravenous; conditions: in vivo; in short: as §5
[24] = test system: Plasma; assay: Covalent protein binding in rat assessed per mg of protein at 8.1 mg/kg, po after 2 to 24 hrs; conditions: in vivo

Sequence of Voltage-gated inwardly rectifying potassium channel KCNH2 (Q12809 whole entry): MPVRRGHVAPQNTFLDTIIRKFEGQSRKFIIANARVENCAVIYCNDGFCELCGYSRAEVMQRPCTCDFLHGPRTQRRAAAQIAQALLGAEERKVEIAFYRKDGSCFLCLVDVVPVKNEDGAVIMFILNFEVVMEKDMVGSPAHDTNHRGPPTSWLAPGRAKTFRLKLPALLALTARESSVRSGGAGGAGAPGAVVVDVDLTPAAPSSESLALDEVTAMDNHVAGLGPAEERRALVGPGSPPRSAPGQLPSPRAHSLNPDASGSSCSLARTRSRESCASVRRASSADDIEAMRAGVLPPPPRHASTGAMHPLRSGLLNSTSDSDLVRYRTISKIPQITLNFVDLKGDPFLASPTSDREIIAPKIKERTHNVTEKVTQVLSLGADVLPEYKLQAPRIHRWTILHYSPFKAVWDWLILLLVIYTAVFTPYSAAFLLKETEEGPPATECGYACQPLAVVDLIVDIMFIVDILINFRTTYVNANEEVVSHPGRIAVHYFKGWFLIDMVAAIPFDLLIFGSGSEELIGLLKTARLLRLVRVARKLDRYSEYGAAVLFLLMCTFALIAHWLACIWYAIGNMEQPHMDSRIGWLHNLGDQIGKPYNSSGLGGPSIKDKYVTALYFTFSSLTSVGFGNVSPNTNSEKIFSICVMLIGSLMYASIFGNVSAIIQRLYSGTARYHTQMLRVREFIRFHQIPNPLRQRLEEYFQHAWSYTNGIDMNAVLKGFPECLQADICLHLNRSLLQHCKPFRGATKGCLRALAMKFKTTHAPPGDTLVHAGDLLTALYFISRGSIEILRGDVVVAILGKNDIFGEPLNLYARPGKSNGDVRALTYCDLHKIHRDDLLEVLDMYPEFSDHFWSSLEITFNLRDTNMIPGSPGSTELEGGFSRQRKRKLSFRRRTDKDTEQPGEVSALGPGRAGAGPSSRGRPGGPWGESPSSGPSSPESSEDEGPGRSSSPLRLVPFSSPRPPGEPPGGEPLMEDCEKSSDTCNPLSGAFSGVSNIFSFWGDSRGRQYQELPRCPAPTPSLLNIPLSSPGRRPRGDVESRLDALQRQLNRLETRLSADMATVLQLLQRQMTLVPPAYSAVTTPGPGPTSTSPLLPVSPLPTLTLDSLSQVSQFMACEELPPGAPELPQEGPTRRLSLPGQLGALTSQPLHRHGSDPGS
Sequence of Transient receptor potential cation channel subfamily V member 1 (Q8NER1 whole entry): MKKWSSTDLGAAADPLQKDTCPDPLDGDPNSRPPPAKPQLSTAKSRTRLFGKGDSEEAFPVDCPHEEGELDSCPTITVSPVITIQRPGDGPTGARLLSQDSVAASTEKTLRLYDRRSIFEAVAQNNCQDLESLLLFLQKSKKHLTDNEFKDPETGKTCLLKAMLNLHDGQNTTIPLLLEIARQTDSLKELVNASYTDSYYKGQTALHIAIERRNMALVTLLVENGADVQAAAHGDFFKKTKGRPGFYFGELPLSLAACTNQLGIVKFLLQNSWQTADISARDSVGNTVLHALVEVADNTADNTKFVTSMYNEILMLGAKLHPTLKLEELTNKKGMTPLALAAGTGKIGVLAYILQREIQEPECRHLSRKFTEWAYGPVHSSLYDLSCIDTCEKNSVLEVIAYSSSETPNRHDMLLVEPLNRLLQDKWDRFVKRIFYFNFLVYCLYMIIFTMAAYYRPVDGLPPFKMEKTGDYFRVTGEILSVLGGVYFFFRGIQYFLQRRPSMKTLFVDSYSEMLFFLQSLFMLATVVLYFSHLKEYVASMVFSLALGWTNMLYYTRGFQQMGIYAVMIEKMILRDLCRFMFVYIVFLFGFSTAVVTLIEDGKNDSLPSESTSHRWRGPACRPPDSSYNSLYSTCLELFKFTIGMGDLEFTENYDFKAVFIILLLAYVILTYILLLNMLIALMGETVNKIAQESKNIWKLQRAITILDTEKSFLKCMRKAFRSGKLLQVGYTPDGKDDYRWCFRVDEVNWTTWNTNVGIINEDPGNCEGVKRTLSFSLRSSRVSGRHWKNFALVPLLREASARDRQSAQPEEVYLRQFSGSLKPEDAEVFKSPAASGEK

`NC(=O)c1cnc(-c2cnc3c(Nc4ccc(C(F)(F)F)cn4)ccnc3n2)c(C(F)(F)F)c1` gave an inhibition in vivo at 3 mg/kg [1] of 64%, an inhibition in vivo at 1 mg/kg [2] of 49% and a Vd [3] of 4.3 L/kg. It also gave an AUC(0-t) at 24 h [4] of 2.7 µM·h, an AUC(0-t) at 24 h [5] of 29.9 µM·h and a Cmax [6] of 15000 nM. The inhibition in vivo at 1 mg/kg [7] was 42%, the Activity [8] was “Non-toxic” and the concentration at 2 h [9] was 1280 nM. For the same compound, the half-life [10] was 1.5 h, the Cmax [11] was 700 nM and the Cmax [12] was 5200 nM. The Activity [13] was “Dose-dependent effect”, the IC50 [14] was 5900 nM and the concentration at 2 h [15] was 3120 nM. It also gave an AUC(0-t) at 24 h [16] of 268 µM·h, a concentration at 2 h [17] of 1100 nM and a Vd [18] of 1 L/kg. For the same compound, the IC50 [19] was 2400 nM, the Ratio [20] was 3.1 and the IC50 [21] was 0.8 nM. For the same compound, the Activity [22] was “Non-toxic”, the half-life [23] was 2.3 h and the covalent protein binding [24] was less than 10 pmol/mg.
